Assay results published in ChEMBL document CHEMBL1121898, “Potential antiestrogens. Synthesis and evaluation of mammary tumor inhibiting activity of 1,2-dialkyl-1,2-bis(3'-hydroxyphenyl)ethanes” (1981).
Values belong to the compound of their own block, whether it stands above or below them.

Assays:
[1] = tested on: MCF7; experiment: Inhibition of estrogen receptor positive MCF-7 cell proliferation as cell number after 10 days at 10e-6 M; assay type: functional, Homo sapiens
Summary of the method: (§1)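 MCF-7 cells were grown in McCoy's 5a medium with fetal bovine serum stripped by DCC (0.5 h, 45 °C). Compounds were dissolved in ethanol (final ≤0.5%) and diluted in complete medium. Cells were seeded at 5×10^4 cells/plate. On day 10, three replicate plates per group were counted by Coulter counter, three counts per plate. Percent T/C = test/control. In a retest, compounds were given at 10^-7 M with 17β-estradiol at 10^-7 or 10^-8 M.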

[2] = tested on: MCF7; experiment: Inhibition of estrogen receptor positive MCF-7 cell proliferation as percent treated/control cell number after 10 days at 10e-7 M; assay type: functional, Homo sapiens; summary of the method: as §1
[3] = tested on: MCF7; experiment: Inhibition of estrogen receptor positive MCF-7 cell proliferation as percent treated/control cell number after 10 days at 10e-8 M; assay type: functional, Homo sapiens; summary of the method: as §1
[4] = tested on: MCF7; experiment: Inhibition of estrogen receptor positive MCF-7 cell proliferation as percent treated/control cell number after 10 days at 10e-6 M; assay type: functional, Homo sapiens; summary of the method: as §1
[5] = tested on: MCF7; experiment: Inhibition of estrogen receptor positive MCF-7 cell proliferation as cell number after 10 days at 10e-7 M; assay type: functional, Homo sapiens; summary of the method: as §1
[6] = tested on: MCF7; experiment: Inhibition of estrogen receptor positive MCF-7 cell proliferation as cell number after 10 days at 10e-8 M; assay type: functional, Homo sapiens; summary of the method: as §1
[7] = species: Rattus norvegicus; experiment: Initial tumor number of DMBA-induced hormone-dependent mammary carcinoma in rats at 17 mg; assay type: functional
Summary of the method: (§2)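 DMBA-induced, hormone-dependent mammary adenocarcinoma in SD rats. Rats bearing at least one tumor >140 mm² were placed in groups of ten. Compound was given sc as a single dose (mg/kg) daily Monday–Thursday and a double dose on Friday. Tumors were counted at the start and as new tumors; responses were scored as complete remission (not palpable), partial remission (≥50% reduction), no change or progression. Tumor area and body weight were recorded as % change.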

[8] = target: T1, Estrogen receptor (Mus musculus) (UniProt O08537+P19785); experiment: Estrogenic activity in uterotrophic test in mice at 0 ug; assay type: functional
T1 sequence (O08537 whole entry, looked up): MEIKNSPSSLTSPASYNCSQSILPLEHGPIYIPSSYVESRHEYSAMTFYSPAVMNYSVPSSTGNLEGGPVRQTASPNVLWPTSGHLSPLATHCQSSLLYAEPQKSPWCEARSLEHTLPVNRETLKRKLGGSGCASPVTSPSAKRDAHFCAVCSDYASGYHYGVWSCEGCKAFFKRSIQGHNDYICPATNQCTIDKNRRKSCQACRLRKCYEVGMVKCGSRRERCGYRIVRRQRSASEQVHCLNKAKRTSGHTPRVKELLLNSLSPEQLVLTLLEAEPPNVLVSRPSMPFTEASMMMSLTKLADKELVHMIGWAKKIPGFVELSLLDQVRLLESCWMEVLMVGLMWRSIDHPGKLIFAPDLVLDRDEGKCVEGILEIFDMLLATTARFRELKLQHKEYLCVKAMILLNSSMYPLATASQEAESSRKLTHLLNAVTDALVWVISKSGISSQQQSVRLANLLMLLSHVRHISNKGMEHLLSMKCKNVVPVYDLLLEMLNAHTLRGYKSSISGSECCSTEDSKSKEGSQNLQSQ
T1 sequence (P19785 whole entry, looked up): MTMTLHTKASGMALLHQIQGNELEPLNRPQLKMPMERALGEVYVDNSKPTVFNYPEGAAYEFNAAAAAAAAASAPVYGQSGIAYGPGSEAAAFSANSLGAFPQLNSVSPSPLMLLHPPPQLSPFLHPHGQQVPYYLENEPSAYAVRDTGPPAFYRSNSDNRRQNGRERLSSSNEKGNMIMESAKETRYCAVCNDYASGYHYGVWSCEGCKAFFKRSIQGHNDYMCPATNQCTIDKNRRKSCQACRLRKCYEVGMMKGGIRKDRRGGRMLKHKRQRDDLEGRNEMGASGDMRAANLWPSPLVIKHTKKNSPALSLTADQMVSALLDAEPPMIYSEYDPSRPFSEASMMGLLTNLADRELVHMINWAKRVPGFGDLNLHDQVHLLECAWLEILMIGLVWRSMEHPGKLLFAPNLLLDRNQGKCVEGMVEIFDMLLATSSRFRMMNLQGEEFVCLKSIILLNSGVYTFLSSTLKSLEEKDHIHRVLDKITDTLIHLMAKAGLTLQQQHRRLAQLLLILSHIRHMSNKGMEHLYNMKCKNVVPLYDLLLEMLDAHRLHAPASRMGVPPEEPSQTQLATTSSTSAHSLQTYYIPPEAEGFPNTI
Summary of the method: (§3)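 Uterine growth stimulation in immature female NMRI mice, 20 days old (14.5 ± 1.2 g), 10 per group. Test compound in 0.1 mL olive oil was given sc daily for 3 days. Uteri were excised 24 h after the final injection and weighed. Effect is reported as mean ± SD.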

[9] = species: Rattus norvegicus; experiment: Progression of DMBA-induced hormone-dependent mammary carcinoma tumors in rats at 34 mg; assay type: functional
[10] = species: Rattus norvegicus; experiment: Percent change in body weight DMBA-induced hormone-dependent mammary carcinoma tumors in rats at 34 mg for 7 days; assay type: functional
[11] = species: Rattus norvegicus; experiment: Percent change in body weight DMBA-induced hormone-dependent mammary carcinoma tumors in rats at 17 mg for 7 days; assay type: functional
Summary of the method: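 DMBA-induced, hormone-dependent mammary adenocarcinoma in SD rats; animals carrying at least one tumor over 140 mm² put in groups of ten. Compound given sc, dose per kg body weight per day: single dose Monday to Thursday, double dose Friday. Body weight read out as % change, alongside tumor counts, remission categories and % change in tumor area.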

[12] = species: Rattus norvegicus; experiment: Complete remission of DMBA-induced hormone-dependent mammary carcinoma tumors in rats at 17 mg; assay type: functional
Summary of the method: (§4)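 Female SD rats bearing DMBA-induced, hormone-dependent mammary adenocarcinoma, with at least one tumor >140 mm², were grouped in tens. Dosing was sc per kg body weight: a single dose daily Monday–Thursday and a double dose Friday. Ovariectomy served as the comparison arm. Complete remission was defined as a tumor no longer palpable. Body weight and tumor area changes were also recorded.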

[13] = target: T1, Estrogen receptor (Mus musculus); experiment: Inhibitory activity in mouse uterine weight test at 100 ug; assay type: functional
Summary of the method: (§5)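 Antiuterotrophic (Dorfman) assay in immature 20-day-old female NMRI mice, groups of 10. Uterine growth was stimulated with estrone (0.1 μg) and the test compound was given alongside it, sc daily for 3 days in 0.1 mL olive oil. Uteri were taken 24 h after the last dose. Uterine weight is reported as means ± SD and inhibition as % of the estrone-stimulated response.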

[14] = target: T1, Estrogen receptor (Mus musculus); experiment: Antiestrogenic activity in uterotrophic test in mice at 3.3 ug; assay type: functional
Summary of the method: (§6)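 Immature female NMRI mice, 20 days old (14.5 ± 1.2 g), randomly grouped 10 per group. Each received a daily sc injection for 3 days of 0.1 mL olive oil solution containing test compound, together with estrone to stimulate uterine growth. Uteri were removed 24 h after the last injection and weighed. Results are reported as % inhibition of the estrone-stimulated uterine weight gain, mean ± SD.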

[15] = target: T1, Estrogen receptor (Mus musculus); experiment: Estrogenic activity in uterotrophic test in mice at 300 ug; assay type: functional
Summary of the method: (§7)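 Immature (20-day-old) female NMRI mice, 14.5 ± 1.2 g, randomized into groups of 10. Given the test compound sc daily for 3 days in 0.1 mL olive oil. Uteri removed 24 h after the last injection; uterine weight taken as the read-out, means ± SD. Dose in μg.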

[16] = target: T1, Estrogen receptor (Mus musculus); experiment: Estrogenic activity in uterotrophic test in mice at 900 ug; assay type: functional; summary of the method: as §7
[17] = target: T1, Estrogen receptor (Mus musculus); experiment: Antiestrogenic activity in uterotrophic test in mice at 100 ug; assay type: functional; summary of the method: as §6
[18] = target: T1, Estrogen receptor (Mus musculus); experiment: Estrogenic activity in uterotrophic test in mice at 2700 ug; assay type: functional; summary of the method: as §3
[19] = target: T1, Estrogen receptor (Mus musculus); experiment: Inhibitory activity in mouse uterine weight test at 3.3 ug; assay type: functional; summary of the method: as §5
[20] = target: T1, Estrogen receptor (Mus musculus); experiment: Inhibitory activity in mouse uterine weight test at 0.1 ug; assay type: functional; summary of the method: as §5
[21] = species: Rattus norvegicus; experiment: Final number of DMBA-induced hormone-dependent mammary carcinoma tumors in rats at 8.5 mg; assay type: functional
Summary of the method: (§8)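 Sprague-Dawley rats carrying DMBA-induced, hormone-dependent mammary adenocarcinoma, at least one tumor >140 mm², were placed in groups of ten. Compounds were given sc, with doses in mg/kg: a single daily dose Monday to Thursday and a double dose on Friday. Ovariectomy served as a comparator group. New tumors arising during the test were counted.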

[22] = species: Rattus norvegicus; experiment: Progression of DMBA-induced hormone-dependent mammary carcinoma tumors in ovariectomised rats; assay type: functional
Summary of the method: (§9)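 DMBA-induced, hormone-dependent mammary adenocarcinoma in SD rats, with ovariectomy as the treatment. Rats bearing at least one tumor >140 mm² were placed in groups of ten. Tumors were counted at the start and as new tumors. Responses were scored as complete remission, partial remission (≥50% size reduction), no change or progression, with % change in tumor area and body weight.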

[23] = target: T1, Estrogen receptor (Mus musculus); experiment: Antiestrogenic activity in uterotrophic test in mice at 0 ug; assay type: functional; summary of the method: as §6
[24] = target: T1, Estrogen receptor (Mus musculus); experiment: Antiestrogenic activity in uterotrophic test in mice at 1000 ug; assay type: functional; summary of the method: as §6
[25] = species: Rattus norvegicus; experiment: Percent unchanged tumor size of DMBA-induced hormone-dependent mammary carcinoma tumors in rats at 34 mg; assay type: functional
[26] = species: Rattus norvegicus; experiment: Partial remission of DMBA-induced hormone-dependent mammary carcinoma tumors in rats at 17 mg; assay type: functional; summary of the method: as §2
[27] = tested on: Estrogen receptor (Bos taurus); experiment: Displacement of [3H]estradiol from calf estrogen receptor
[28] = species: Rattus norvegicus; experiment: Progression of DMBA-induced hormone-dependent mammary carcinoma tumors in rats at 8.5 mg; assay type: functional
[29] = target: T1, Estrogen receptor (Mus musculus); experiment: Inhibitory activity in mouse uterine weight test at 1000 ug; assay type: functional; summary of the method: as §5
[30] = species: Rattus norvegicus; experiment: Percent change in DMBA-induced hormone-dependent mammary carcinoma tumor area at 17 mg after 28 days; assay type: functional; summary of the method: as §2
[31] = species: Rattus norvegicus; experiment: Complete remission of DMBA-induced hormone-dependent mammary carcinoma tumors in rats at 34 mg; assay type: functional; summary of the method: as §4
[32] = species: Rattus norvegicus; experiment: Complete remission of DMBA-induced hormone-dependent mammary carcinoma tumors in rats at 8.5 mg; assay type: functional; summary of the method: as §4
[33] = species: Rattus norvegicus; experiment: Partial remission of DMBA-induced hormone-dependent mammary carcinoma tumors in rats at 8.5 mg; assay type: functional; summary of the method: as §2
[34] = species: Rattus norvegicus; experiment: Final number of DMBA-induced hormone-dependent mammary carcinoma tumors in rats at 17 mg; assay type: functional; summary of the method: as §8
[35] = species: Rattus norvegicus; experiment: Percent change in body weight DMBA-induced hormone-dependent mammary carcinoma tumors in ovariectomised rats after 7 days; assay type: functional; summary of the method: as §9
[36] = species: Rattus norvegicus; experiment: Percent change in DMBA-induced hormone-dependent mammary carcinoma tumor area in ovariectomised rats after 28 days; assay type: functional; summary of the method: as §9
[37] = target: T1, Estrogen receptor (Mus musculus); experiment: Estrogenic activity in uterotrophic test in mice at 100 ug; assay type: functional; summary of the method: as §3
[38] = species: Rattus norvegicus; experiment: Percent unchanged tumor size of DMBA-induced hormone-dependent mammary carcinoma tumors in rats at 8.5 mg; assay type: functional
[39] = species: Rattus norvegicus; experiment: Complete remission of DMBA-induced hormone-dependent mammary carcinoma tumors in ovariectomised rats; assay type: functional; summary of the method: as §4
[40] = species: Rattus norvegicus; experiment: Number of DMBA-induced hormone-dependent mammary carcinoma tumors in ovariectomised rats; assay type: functional; summary of the method: as §9
[41] = species: Rattus norvegicus; experiment: Progression of DMBA-induced hormone-dependent mammary carcinoma tumors in rats at 17 mg; assay type: functional
[42] = species: Rattus norvegicus; experiment: Percent change in DMBA-induced hormone-dependent mammary carcinoma tumor area at 8.5 mg after 28 days; assay type: functional; summary of the method: as §2
[43] = species: Rattus norvegicus; experiment: Percent change in DMBA-induced hormone-dependent mammary carcinoma tumor area at 34 mg after 28 days; assay type: functional; summary of the method: as §2
[44] = species: Rattus norvegicus; experiment: Percent change in body weight DMBA-induced hormone-dependent mammary carcinoma tumors in rats at 8.5 mg for 7 days; assay type: functional
[45] = species: Rattus norvegicus; experiment: Initial tumor number of DMBA-induced hormone-dependent mammary carcinoma in rats at 8.5 mg; assay type: functional; summary of the method: as §2
[46] = species: Rattus norvegicus; experiment: Percent unchanged tumor size of DMBA-induced hormone-dependent mammary carcinoma tumors in rats at 17 mg; assay type: functional
[47] = species: Rattus norvegicus; experiment: Partial remission of DMBA-induced hormone-dependent mammary carcinoma tumors in rats at 34 mg; assay type: functional; summary of the method: as §2
[48] = target: T1, Estrogen receptor (Mus musculus); experiment: Estrogenic activity in uterotrophic test in mice at 30 ug; assay type: functional; summary of the method: as §3
[49] = species: Rattus norvegicus; experiment: Partial remission of DMBA-induced hormone-dependent mammary carcinoma tumors in ovariectomised rats; assay type: functional; summary of the method: as §9
[50] = species: Rattus norvegicus; experiment: Final number of DMBA-induced hormone-dependent mammary carcinoma tumors in rats at 34 mg; assay type: functional; summary of the method: as §8
[51] = species: Rattus norvegicus; experiment: Percent unchanged tumor size of DMBA-induced hormone-dependent mammary carcinoma tumors in ovarectiemised rats; assay type: functional; summary of the method: as §9
[52] = species: Rattus norvegicus; experiment: Initial tumor number of DMBA-induced hormone-dependent mammary carcinoma in rats at 34 mg; assay type: functional; summary of the method: as §2

SMILES: CC/C(=C(\c1ccccc1)c1ccc(OCCN(C)C)cc1)c1ccccc1 [TAMOXIFEN]
- Cell number [1]: 32900
- T/C [2]: 79%
- T/C [3]: 87%
- T/C [4]: 75%
- Cell number [5]: 34600
- Cell number [6]: 38000

- Effect [8]: 10.5
- inhibition [13]: 45%
- Effect [14]: 33.9
- Effect [15]: 16.5
- Effect [16]: 30.8
- Effect [17]: 25.9
- Effect [18]: 35.2
- inhibition [19]: 16%
- inhibition [20]: 3%
- Effect [23]: 10.5
- Effect [24]: 38.1
- Ka [27]: 2.3e+07 M⁻¹
- inhibition [29]: 1%
- Effect [37]: 12.6
- Effect [48]: 11.2
SMILES: CCCCC(c1cccc(O)c1)C(CCCC)c1cccc(O)c1 (stereo not given)
- No. of tumors [7]: 27
- Tumors [9]: 58%
- Change [10]: 0.3%
- Change [11]: 1.7%
- Tumors [12]: 3%
- No. of tumors [21]: 37
- Tumors [22]: 0%
- Tumors [25]: 27%
- Tumors [26]: 6%
- Tumors [28]: 65%
- Change [30]: 389%
- Tumors [31]: 6%
- Tumors [32]: 2%
- Tumors [33]: 9%
- No. of tumors [34]: 45
- Change [35]: 3.6%
- Change [36]: -96%
- Tumors [38]: 24%
- Tumors [39]: 74%
- No. of tumors [40]: 8
- Tumors [41]: 55%
- Change [42]: 534%
- Change [43]: 260%
- Change [44]: 1.5%
- No. of tumors [45]: 21
- Tumors [46]: 36%
- Tumors [47]: 9%
- Tumors [49]: 23%
- No. of tumors [50]: 30
- Tumors [51]: 3%
- No. of tumors [52]: 22

- inhibition [13]: 15%
- Effect [14]: 39.5
- Effect [17]: 34.2
- inhibition [20]: 5%
- Effect [23]: 10.5
- Effect [24]: 34.6
- Ka [27]: 3.3e+06 M⁻¹
- inhibition [29]: 14%
SMILES: CCCCCC(c1cccc(O)c1)C(CCCCC)c1cccc(O)c1 (stereo not given)
